Reference: ChEMBL document CHEMBL2311431, “Synthesis and biological evaluation of some 5-arylidene-2-(1,3-thiazol-2-ylimino)-1,3-thiazolidin-4-ones as dual anti-inflammatory/antimicrobial agents” (Bioorg Med Chem, 2013)
Values after ≈ are worked out from the molar mass of the structure shown. Active and inactive are the calls of the source. The calls are words filed in the database; no cut-off is given here.

Assays:
[1] = system: Aspergillus flavus; test: Fungicidal activity against Aspergillus flavus ATCC 9643 after 72 hrs by serial subcultivation method; format: functional; details: ATCC 9643, 72 h
[2] = system: Trichoderma viride; test: Fungicidal activity against Trichoderma viride IAM 5061 after 72 hrs by serial subcultivation method; format: functional; details: IAM 5061, 72 h
[3] = system: Penicillium ochrochloron; test: Antifungal activity against Penicillium ochrochloron ATCC 9112 after 72 hrs by serial dilution technique; format: functional; details: ATCC 9112, 72 h
Summary of the method: (§1)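 Serial dilution in malt broth; compounds from 1 mg/ml stocks in 5% DMSO; 72 h at 28 °C. MIC is the lowest concentration with no visible growth under a binocular microscope. Run in duplicate, repeated three times.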

[4] = system: Aspergillus flavus; test: Antifungal activity against Aspergillus flavus ATCC 9643 after 72 hrs by serial dilution technique; format: functional; details: ATCC 9643, 72 h; summary of the method: as §1
[5] = system: Aspergillus niger; test: Fungicidal activity against Aspergillus niger ATCC 6275 after 72 hrs by serial subcultivation method; format: functional; details: ATCC 6275, 72 h
[6] = system: Aspergillus niger; test: Antifungal activity against Aspergillus niger ATCC 6275 after 72 hrs by serial dilution technique; format: functional; details: ATCC 6275, 72 h; summary of the method: as §1
[7] = system: Listeria monocytogenes; test: Antibacterial activity against Listeria monocytogenes NCTC 7973 after 24 hr by microdilution test; format: functional; details: NCTC 7973, 24 h
Summary of the method: (§2)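 Broth microdilution in LB medium, about 1.0×10^4 cfu per well; compounds from 1 mg/ml stocks in 5% DMSO. Incubated 24 h. MIC is the lowest concentration with no visible growth under a binocular microscope. Run in duplicate, repeated three times.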

[8] = system: Micrococcus flavus; test: Bactericidal activity against Micrococcus flavus ATCC 10240 after 72 hrs by serial subcultivation method; format: functional; details: ATCC 10240, 72 h
[9] = system: Trichoderma viride; test: Antifungal activity against Trichoderma viride IAM 5061 after 72 hrs by serial dilution technique; format: functional; details: IAM 5061, 72 h; summary of the method: as §1
[10] = system: Bacillus cereus; test: Bactericidal activity against Bacillus cereus clinical isolate after 72 hrs by serial subcultivation method; format: functional
[11] = system: Escherichia coli; test: Bactericidal activity against Escherichia coli ATCC 35210 after 72 hrs by serial subcultivation method; format: functional; details: ATCC 35210, 72 h
[12] = system: Pseudomonas aeruginosa; test: Antibacterial activity against Pseudomonas aeruginosa ATCC 27853 after 24 hr by microdilution test; format: functional; details: ATCC 27853, 24 h; summary of the method: as §2
[13] = system: Staphylococcus aureus; test: Bactericidal activity against Staphylococcus aureus ATCC 6538 after 72 hrs by serial subcultivation method; format: functional; details: ATCC 6538, 72 h
[14] = system: Talaromyces funiculosus; test: Antifungal activity against Penicillium funiculosum ATCC 36839 after 72 hrs by serial dilution technique; format: functional; details: ATCC 36839, 72 h; summary of the method: as §1
[15] = system: Penicillium ochrochloron; test: Fungicidal activity against Penicillium ochrochloron ATCC 9112 after 72 hrs by serial subcultivation method; format: functional; details: ATCC 9112, 72 h
[16] = system: Escherichia coli; test: Antibacterial activity against Escherichia coli ATCC 35210 after 24 hr by microdilution test; format: functional; details: ATCC 35210, 24 h; summary of the method: as §2
[17] = system: Staphylococcus aureus; test: Antibacterial activity against Staphylococcus aureus ATCC 6538 after 24 hr by microdilution test; format: functional; details: ATCC 6538, 24 h; summary of the method: as §2
[18] = system: Pseudomonas aeruginosa; test: Bactericidal activity against Pseudomonas aeruginosa ATCC 27853 after 72 hrs by serial subcultivation method; format: functional; details: ATCC 27853, 72 h
[19] = system: Aspergillus fumigatus; test: Fungicidal activity against Aspergillus fumigatus after 72 hrs by serial subcultivation method; format: functional
[20] = system: Listeria monocytogenes; test: Bactericidal activity against Listeria monocytogenes NCTC 7973 after 72 hrs by serial subcultivation method; format: functional; details: NCTC 7973, 72 h
[21] = system: Micrococcus flavus; test: Antibacterial activity against Micrococcus flavus ATCC 10240 after 24 hr by microdilution test; format: functional; details: ATCC 10240, 24 h; summary of the method: as §2
[22] = system: Aspergillus fumigatus; test: Antifungal activity against Aspergillus fumigatus after 72 hrs by serial dilution technique; format: functional; summary of the method: as §1
[23] = system: Bacillus cereus; test: Antibacterial activity against Bacillus cereus clinical isolate after 24 hr by microdilution test; format: functional; summary of the method: as §2
[24] = system: Talaromyces funiculosus; test: Fungicidal activity against Penicillium funiculosum ATCC 36839 after 72 hrs by serial subcultivation method; format: functional; details: ATCC 36839, 72 h
[25] = biological target: T1, Prostaglandin G/H synthase 1 (Ovis aries) (UniProt P05979); test: Inhibition of ovine COX1 assessed as inhibition of PGF2a production by enzyme immunoassay; design: concentration or dose not given beside the values
T1 sequence (whole entry): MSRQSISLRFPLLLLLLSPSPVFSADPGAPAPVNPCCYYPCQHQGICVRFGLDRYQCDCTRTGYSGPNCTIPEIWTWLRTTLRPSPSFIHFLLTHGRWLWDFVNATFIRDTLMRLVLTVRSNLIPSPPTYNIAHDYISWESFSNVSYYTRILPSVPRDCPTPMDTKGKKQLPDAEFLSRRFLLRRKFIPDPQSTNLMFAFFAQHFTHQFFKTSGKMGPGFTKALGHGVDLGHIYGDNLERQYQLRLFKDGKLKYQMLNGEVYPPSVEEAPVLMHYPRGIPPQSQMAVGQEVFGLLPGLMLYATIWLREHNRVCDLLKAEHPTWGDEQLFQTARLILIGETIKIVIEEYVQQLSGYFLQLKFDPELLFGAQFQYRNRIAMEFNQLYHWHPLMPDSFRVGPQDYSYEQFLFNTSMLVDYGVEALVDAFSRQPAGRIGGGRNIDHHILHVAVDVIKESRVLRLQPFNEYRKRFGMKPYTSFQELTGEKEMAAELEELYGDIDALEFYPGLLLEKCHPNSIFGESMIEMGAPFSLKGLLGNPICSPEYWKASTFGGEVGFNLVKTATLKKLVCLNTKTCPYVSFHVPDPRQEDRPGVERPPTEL
Summary of the method: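 Ovine COX-1 from a commercial screening kit, tested with 0.1 µM arachidonic acid, which is below the saturating level. COX-derived PGH2 is reduced by SnCl2 to PGF2a, quantified by enzyme immunoassay with a broad prostaglandin antibody. At least triplicate.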

[26] = Inhibition of soybean lipoxygenase assessed as inhibition of sodium linolate conversion to 13-hydroperoxylinoleic acid after 4 mins by spectrophotometry; design: species or system Glycine max
[27] = system: Mus musculus; test: Acute toxicity in AKR mouse up to 0.5 mmol/kg, ip; format: organism-based; details: in vivo
[28] = system: Mus musculus; test: Antiinflammatory activity in AKR mouse assessed as inhibition of carrageenan-induced paw edema at 0.01 mmol/kg, ip measured after 3.5 hrs of carrageenan-challenge; format: functional
Summary of the method: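 AKR mice of both sexes (pregnant females excluded), 6-10 per group, fasted during the experiment. Edema induced by intradermal 0.05 mL of 2% carrageenin into the right hind paw. Compound given at 0.01 mmol/kg ip, suspended in water with Tween-80, at the same time as carrageenin.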

SMILES	MFC [1]	MFC [2]	MIC [3]	MIC [4]	MFC [5]	MIC [6]	MIC [7]	MBC [8]	MIC [9]	MBC [10]	MBC [11]	MIC [12]	MBC [13]	MIC [14]	MFC [15]	MIC [16]	MIC [17]	MFC [19]	MIC [22]	MFC [24]	further results
O=C1N/C(=N\c2nc(-c3ccccc3)cs2)S/C1=C\c1ccccc1Cl	23.4 µM (≈ 9.31 µg/mL)	23.4 µM (≈ 9.31 µg/mL)	11.7 µM (≈ 4.66 µg/mL)	17.6 µM (≈ 7 µg/mL)	23.4 µM (≈ 9.31 µg/mL)	17.6 µM (≈ 7 µg/mL)	25 µM (≈ 9.95 µg/mL)	25 µM (≈ 9.95 µg/mL)	11.7 µM (≈ 4.66 µg/mL)	25 µM (≈ 9.95 µg/mL)	100 µM (≈ 39.8 µg/mL)	50 µM (≈ 19.9 µg/mL)	100 µM (≈ 39.8 µg/mL)	17.6 µM (≈ 7 µg/mL)	23.4 µM (≈ 9.31 µg/mL)	50 µM (≈ 19.9 µg/mL)	50 µM (≈ 19.9 µg/mL)	23.4 µM (≈ 9.31 µg/mL)	17.6 µM (≈ 7 µg/mL)	23.4 µM (≈ 9.31 µg/mL)	MBC [18]: 100 µM (≈ 39.8 µg/mL); MBC [20]: 25 µM (≈ 9.95 µg/mL); MIC [21]: 25 µM (≈ 9.95 µg/mL); MIC [23]: 25 µM (≈ 9.95 µg/mL)
COc1ccc2c(c1)c(CC(=O)O)c(C)n2C(=O)c1ccc(Cl)cc1 [INDOMETHACIN]	–	–	–	–	–	–	–	–	–	–	–	–	–	–	–	–	–	–	–	–	inhibition [25]: inactive; IC50 [26]: Not Active
O=C1N/C(=N\c2nccs2)S/C1=C\c1ccc(Br)cc1	27.3 µM (≈ 10 µg/mL)	27.3 µM (≈ 10 µg/mL)	13.7 µM (≈ 5.02 µg/mL)	13.7 µM (≈ 5.02 µg/mL)	27.3 µM (≈ 10 µg/mL)	13.7 µM (≈ 5.02 µg/mL)	27.3 µM (≈ 10 µg/mL)	54.6 µM (≈ 20 µg/mL)	13.7 µM (≈ 5.02 µg/mL)	54.6 µM (≈ 20 µg/mL)	54.6 µM (≈ 20 µg/mL)	27.3 µM (≈ 10 µg/mL)	27.3 µM (≈ 10 µg/mL)	20.5 µM (≈ 7.51 µg/mL)	27.3 µM (≈ 10 µg/mL)	27.3 µM (≈ 10 µg/mL)	13.7 µM (≈ 5.02 µg/mL)	27.3 µM (≈ 10 µg/mL)	13.7 µM (≈ 5.02 µg/mL)	27.3 µM (≈ 10 µg/mL)	Activity [27]: Non-toxic; inhibition in vivo at 10 µmol/kg [28]: 42.2%; MBC [18]: 54.6 µM (≈ 20 µg/mL); inhibition ([25]; concentration not given here): 67%; MBC [20]: 54.6 µM (≈ 20 µg/mL); MIC [21]: 27.3 µM (≈ 10 µg/mL); MIC [23]: 20.5 µM (≈ 7.51 µg/mL); IC50 ([26]; read-out: IC50): 66 µM
O=C1N/C(=N\c2nc(-c3ccccc3)cs2)S/C1=C\c1ccc(Cl)cc1	27.3 µM (≈ 10.9 µg/mL)	27.3 µM (≈ 10.9 µg/mL)	13.7 µM (≈ 5.45 µg/mL)	13.7 µM (≈ 5.45 µg/mL)	27.3 µM (≈ 10.9 µg/mL)	13.7 µM (≈ 5.45 µg/mL)	50 µM (≈ 19.9 µg/mL)	25 µM (≈ 9.95 µg/mL)	13.7 µM (≈ 5.45 µg/mL)	50 µM (≈ 19.9 µg/mL)	50 µM (≈ 19.9 µg/mL)	50 µM (≈ 19.9 µg/mL)	100 µM (≈ 39.8 µg/mL)	20.5 µM (≈ 8.16 µg/mL)	27.3 µM (≈ 10.9 µg/mL)	50 µM (≈ 19.9 µg/mL)	50 µM (≈ 19.9 µg/mL)	27.3 µM (≈ 10.9 µg/mL)	13.7 µM (≈ 5.45 µg/mL)	27.3 µM (≈ 10.9 µg/mL)	Activity [27]: Non-toxic; inhibition in vivo at 10 µmol/kg [28]: 27.3%; MBC [18]: 100 µM (≈ 39.8 µg/mL); inhibition ([25]; concentration not given here): 78%; MBC [20]: 100 µM (≈ 39.8 µg/mL); MIC [21]: 25 µM (≈ 9.95 µg/mL); MIC [23]: 25 µM (≈ 9.95 µg/mL); IC50 ([26]; read-out: IC50): 54 µM
COc1ccc(OC)c(/C=C2\S/C(=N/c3nccs3)NC2=O)c1	348 µM (≈ 121 µg/mL)	348 µM (≈ 121 µg/mL)	58 µM (≈ 20.2 µg/mL)	290 µM (≈ 101 µg/mL)	290 µM (≈ 101 µg/mL)	232 µM (≈ 80.6 µg/mL)	58 µM (≈ 20.2 µg/mL)	290 µM (≈ 101 µg/mL)	58 µM (≈ 20.2 µg/mL)	348 µM (≈ 121 µg/mL)	464 µM (≈ 161 µg/mL)	290 µM (≈ 101 µg/mL)	348 µM (≈ 121 µg/mL)	7.3 µM (≈ 2.54 µg/mL)	116 µM (≈ 40.3 µg/mL)	406 µM (≈ 141 µg/mL)	232 µM (≈ 80.6 µg/mL)	348 µM (≈ 121 µg/mL)	233 µM (≈ 80.9 µg/mL)	58 µM (≈ 20.2 µg/mL)	Activity [27]: Non-toxic; inhibition in vivo at 10 µmol/kg [28]: 26%; MBC [18]: 406 µM (≈ 141 µg/mL); inhibition ([25]; concentration not given here): 85%; MBC [20]: 230 µM (≈ 79.9 µg/mL); MIC [21]: 232 µM (≈ 80.6 µg/mL); MIC [23]: 232 µM (≈ 80.6 µg/mL); IC50 ([26]; read-out: IC50): 52 µM
c1ccc(-c2ccc(C(c3ccccc3)n3ccnc3)cc2)cc1 (configuration not stated) [BIFONAZOLE]	640 µM (≈ 199 µg/mL)	800 µM (≈ 248 µg/mL)	480 µM (≈ 149 µg/mL)	480 µM (≈ 149 µg/mL)	640 µM (≈ 199 µg/mL)	480 µM (≈ 149 µg/mL)	–	–	640 µM (≈ 199 µg/mL)	–	–	–	–	640 µM (≈ 199 µg/mL)	640 µM (≈ 199 µg/mL)	–	–	640 µM (≈ 199 µg/mL)	480 µM (≈ 149 µg/mL)	800 µM (≈ 248 µg/mL)	–
